Results reported in BindingDB's records for doi:10.1016/j.bmcl.2009.08.036 (Glaxosmithkline, 2009).

Biological target: T1, Oxysterols receptor LXR-beta (Homo sapiens, UniProt P55055)
T1 sequence (P55055 whole entry): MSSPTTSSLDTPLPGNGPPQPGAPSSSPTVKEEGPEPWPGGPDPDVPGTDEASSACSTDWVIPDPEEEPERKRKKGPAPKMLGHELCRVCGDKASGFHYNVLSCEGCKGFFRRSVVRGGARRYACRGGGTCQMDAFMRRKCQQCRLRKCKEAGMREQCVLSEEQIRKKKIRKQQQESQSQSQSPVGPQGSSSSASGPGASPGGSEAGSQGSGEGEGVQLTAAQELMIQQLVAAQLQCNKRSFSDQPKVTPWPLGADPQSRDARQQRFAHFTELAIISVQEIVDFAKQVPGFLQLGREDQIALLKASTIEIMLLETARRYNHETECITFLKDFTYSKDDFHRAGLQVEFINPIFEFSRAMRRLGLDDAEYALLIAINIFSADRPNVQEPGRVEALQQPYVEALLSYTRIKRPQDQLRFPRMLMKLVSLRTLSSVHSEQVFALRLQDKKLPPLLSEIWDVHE
Test: Agonist activity at human LXRbeta assessed as association of SRC1 to LXRbeta ligand binding domain by FRET based cell-free ligand sensing assay
Method in brief: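 Cell-free FRET ligand-sensing assay measuring ligand-dependent recruitment of a 24-amino-acid steroid receptor coactivator 1 (SRC1) fragment to the LXR ligand-binding domain. Percent efficacy is expressed against the maximal agonist response of the reference agonist. Values are means of at least two experiments, standard deviation ≤10%.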

EC50: 26 nM
SMILES: O=C(O)C1CCCc2c(OCCCN(Cc3cccc(C(F)(F)F)c3Cl)CC(c3ccccc3)c3ccccc3)cccc21 (racemic) [(+/-)-5-(3-((2-chloro-3-(trifluoromethyl)benzyl)(2,2-diphenylethyl)amino)propoxy)-1,2,3,4-tetrahydronaphthalene-1-carboxylic acid]
